Source: ChEMBL document CHEMBL4184143 (J Med Chem, 2017)
Calls of active or inactive are those of the source. No cut-off for these calls is given here.

Experiments:
[1] = Half life in Sprague-Dawley rat at 5 mg/kg, iv by LC/MS method; format: ADME, organism-based; conditions: in vivo
[2] = system: MDA-MB-231; assay: Antitumor activity against human MDA-MB-231 cells xenografted in SCID mouse assessed as tumor growth inhibition at 40 mg/kg, po qd measured 2 to 3 times weekly during treatment and weekly post dose; format: functional, organism-based
How it was run: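 At ~100 mm3, mice were randomized to treatment or vehicle control. Tumors were measured by electronic calipers. Animals were checked daily for signs of toxicity and weighed 2–3 times weekly on treatment, then at least weekly afterwards.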

[3] = molecular target: ATPase family AAA domain-containing protein 2B (Homo sapiens, UniProt Q9ULI0); assay: Binding affinity to human partial length ATAD2B (Q955 to R1082 residues) expressed in bacterial expression system by BROMOscan assay
Sequence of ATPase family AAA domain-containing protein 2B (Q9ULI0 whole entry, the tested form may be a part): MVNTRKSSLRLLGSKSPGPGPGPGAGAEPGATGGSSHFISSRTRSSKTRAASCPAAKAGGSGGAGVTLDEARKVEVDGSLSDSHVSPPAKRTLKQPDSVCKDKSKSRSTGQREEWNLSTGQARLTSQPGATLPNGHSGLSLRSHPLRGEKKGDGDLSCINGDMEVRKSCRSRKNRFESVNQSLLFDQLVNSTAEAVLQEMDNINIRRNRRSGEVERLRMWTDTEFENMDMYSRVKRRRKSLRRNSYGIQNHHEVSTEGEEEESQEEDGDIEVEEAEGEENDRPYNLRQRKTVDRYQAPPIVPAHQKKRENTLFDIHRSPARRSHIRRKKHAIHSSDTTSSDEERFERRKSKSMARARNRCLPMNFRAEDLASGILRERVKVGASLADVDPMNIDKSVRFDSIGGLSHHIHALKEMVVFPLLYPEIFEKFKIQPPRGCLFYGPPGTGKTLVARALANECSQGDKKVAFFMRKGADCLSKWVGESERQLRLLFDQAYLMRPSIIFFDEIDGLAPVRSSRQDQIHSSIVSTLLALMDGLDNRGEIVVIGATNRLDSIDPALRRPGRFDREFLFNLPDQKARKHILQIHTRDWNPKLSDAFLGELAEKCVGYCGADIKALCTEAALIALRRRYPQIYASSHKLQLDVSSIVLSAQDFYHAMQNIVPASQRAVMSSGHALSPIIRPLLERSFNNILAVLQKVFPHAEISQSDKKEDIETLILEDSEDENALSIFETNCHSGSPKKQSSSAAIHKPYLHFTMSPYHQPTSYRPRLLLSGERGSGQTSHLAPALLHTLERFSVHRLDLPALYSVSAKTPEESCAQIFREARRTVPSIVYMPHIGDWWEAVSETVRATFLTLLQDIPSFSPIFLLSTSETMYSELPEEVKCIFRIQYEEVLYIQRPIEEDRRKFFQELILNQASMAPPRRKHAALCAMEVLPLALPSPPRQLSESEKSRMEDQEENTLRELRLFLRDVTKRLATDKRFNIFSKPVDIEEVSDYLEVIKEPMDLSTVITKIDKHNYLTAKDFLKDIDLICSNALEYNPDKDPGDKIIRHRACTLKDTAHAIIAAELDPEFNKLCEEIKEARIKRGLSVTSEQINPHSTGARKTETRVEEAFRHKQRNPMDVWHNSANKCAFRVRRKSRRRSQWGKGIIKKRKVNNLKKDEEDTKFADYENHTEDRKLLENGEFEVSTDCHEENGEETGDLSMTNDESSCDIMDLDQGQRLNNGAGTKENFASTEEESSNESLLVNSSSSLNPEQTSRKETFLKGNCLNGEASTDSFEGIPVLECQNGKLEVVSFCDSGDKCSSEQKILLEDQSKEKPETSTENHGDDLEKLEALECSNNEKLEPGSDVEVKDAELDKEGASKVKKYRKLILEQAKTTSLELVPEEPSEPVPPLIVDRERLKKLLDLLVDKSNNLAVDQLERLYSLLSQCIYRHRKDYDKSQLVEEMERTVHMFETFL

[4] = AUC (0 to t) in Sprague-Dawley rat at 25 mg/kg, po by LC/MS method; format: ADME, organism-based; conditions: in vivo
How it was run: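 Sprague Dawley rats were dosed iv at 5 mg/kg or orally at 25 mg/kg, with compound dissolved in 20% (v/v) PCP/70% (v/v) PBS vehicle. Blood was drawn by catheter at 0, 5, 15, 30 min and 1, 2, 4, 6, 8, 24 h and spun to plasma, which was stored at −80 °C. Plasma drug was quantified by a validated LC–MS/MS method, and parameters were derived noncompartmentally.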

[5] = molecular target: Bromodomain-containing protein 3 (Homo sapiens, UniProt Q15059); assay: Binding affinity to human partial length BRD3 bromodomain 1/2 (P24 to P416 residues) expressed in bacterial expression system by BROMOscan assay
Sequence of Bromodomain-containing protein 3 (Q15059 whole entry, the tested form may be a part): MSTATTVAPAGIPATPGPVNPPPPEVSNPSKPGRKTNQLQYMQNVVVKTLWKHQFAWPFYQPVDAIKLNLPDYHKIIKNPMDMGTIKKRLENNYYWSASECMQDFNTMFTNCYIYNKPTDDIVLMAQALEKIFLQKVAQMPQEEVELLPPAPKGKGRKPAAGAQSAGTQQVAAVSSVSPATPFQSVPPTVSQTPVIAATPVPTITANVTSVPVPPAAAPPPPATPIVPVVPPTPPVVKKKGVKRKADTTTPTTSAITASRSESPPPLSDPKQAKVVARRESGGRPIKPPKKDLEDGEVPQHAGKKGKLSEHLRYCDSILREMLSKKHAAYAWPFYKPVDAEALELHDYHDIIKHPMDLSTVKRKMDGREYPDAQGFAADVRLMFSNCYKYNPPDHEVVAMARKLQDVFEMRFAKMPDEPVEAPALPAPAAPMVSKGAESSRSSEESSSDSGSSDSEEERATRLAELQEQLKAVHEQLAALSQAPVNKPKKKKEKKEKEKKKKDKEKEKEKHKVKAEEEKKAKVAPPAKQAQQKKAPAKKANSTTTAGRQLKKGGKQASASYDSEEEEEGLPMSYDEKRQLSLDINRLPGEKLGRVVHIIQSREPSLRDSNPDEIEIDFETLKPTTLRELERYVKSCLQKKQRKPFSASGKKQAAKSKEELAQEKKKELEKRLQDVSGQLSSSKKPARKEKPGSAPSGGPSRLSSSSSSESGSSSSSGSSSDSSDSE

[6] = molecular target: Transcription intermediary factor 1-alpha (Homo sapiens, UniProt O15164); assay: Binding affinity to human partial length TRIM24 expressed in bacterial expression system by BROMOscan assay
Sequence of Transcription intermediary factor 1-alpha (O15164 whole entry, the tested form may be a part, canonical isoform): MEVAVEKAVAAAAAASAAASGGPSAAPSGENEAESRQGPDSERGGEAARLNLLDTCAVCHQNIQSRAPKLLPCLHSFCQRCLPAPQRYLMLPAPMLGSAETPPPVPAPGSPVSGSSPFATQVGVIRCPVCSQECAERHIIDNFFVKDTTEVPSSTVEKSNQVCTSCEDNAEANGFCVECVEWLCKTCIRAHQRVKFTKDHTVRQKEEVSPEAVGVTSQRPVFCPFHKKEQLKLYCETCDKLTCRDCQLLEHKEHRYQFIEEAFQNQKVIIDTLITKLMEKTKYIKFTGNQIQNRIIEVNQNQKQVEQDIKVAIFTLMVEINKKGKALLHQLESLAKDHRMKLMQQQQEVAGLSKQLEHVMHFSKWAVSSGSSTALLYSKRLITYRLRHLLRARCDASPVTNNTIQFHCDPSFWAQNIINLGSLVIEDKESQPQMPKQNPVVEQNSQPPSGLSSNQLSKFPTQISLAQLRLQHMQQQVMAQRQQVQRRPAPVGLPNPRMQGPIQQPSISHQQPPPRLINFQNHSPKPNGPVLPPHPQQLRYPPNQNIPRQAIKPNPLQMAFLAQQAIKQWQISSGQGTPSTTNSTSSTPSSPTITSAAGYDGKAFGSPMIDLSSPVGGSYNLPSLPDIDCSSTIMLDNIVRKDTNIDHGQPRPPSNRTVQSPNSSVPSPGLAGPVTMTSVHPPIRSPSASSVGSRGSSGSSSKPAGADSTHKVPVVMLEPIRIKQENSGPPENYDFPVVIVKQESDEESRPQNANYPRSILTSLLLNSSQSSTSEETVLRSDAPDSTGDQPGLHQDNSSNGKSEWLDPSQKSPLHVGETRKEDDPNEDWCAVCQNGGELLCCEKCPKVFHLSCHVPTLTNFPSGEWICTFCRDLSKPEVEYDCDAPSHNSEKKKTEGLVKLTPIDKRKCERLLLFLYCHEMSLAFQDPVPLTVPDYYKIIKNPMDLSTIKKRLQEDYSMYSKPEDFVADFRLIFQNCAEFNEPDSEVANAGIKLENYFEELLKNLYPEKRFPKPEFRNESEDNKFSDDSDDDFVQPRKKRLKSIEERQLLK

[7] = molecular target: Bromodomain testis-specific protein (Homo sapiens, UniProt Q58F21); assay: Binding affinity to human partial length BRDT bromodomain 1 isoform b (N21 to E137 residues) expressed in bacterial expression system by BROMOscan assay
[8] = molecular target: Bromodomain adjacent to zinc finger domain protein 2A (Homo sapiens, UniProt Q9UIF9); assay: Binding affinity to human partial length BAZ2A (M1792 to L1905 residues) expressed in bacterial expression system by BROMOscan assay
Sequence of Bromodomain adjacent to zinc finger domain protein 2A (Q9UIF9 whole entry, the tested form may be a part): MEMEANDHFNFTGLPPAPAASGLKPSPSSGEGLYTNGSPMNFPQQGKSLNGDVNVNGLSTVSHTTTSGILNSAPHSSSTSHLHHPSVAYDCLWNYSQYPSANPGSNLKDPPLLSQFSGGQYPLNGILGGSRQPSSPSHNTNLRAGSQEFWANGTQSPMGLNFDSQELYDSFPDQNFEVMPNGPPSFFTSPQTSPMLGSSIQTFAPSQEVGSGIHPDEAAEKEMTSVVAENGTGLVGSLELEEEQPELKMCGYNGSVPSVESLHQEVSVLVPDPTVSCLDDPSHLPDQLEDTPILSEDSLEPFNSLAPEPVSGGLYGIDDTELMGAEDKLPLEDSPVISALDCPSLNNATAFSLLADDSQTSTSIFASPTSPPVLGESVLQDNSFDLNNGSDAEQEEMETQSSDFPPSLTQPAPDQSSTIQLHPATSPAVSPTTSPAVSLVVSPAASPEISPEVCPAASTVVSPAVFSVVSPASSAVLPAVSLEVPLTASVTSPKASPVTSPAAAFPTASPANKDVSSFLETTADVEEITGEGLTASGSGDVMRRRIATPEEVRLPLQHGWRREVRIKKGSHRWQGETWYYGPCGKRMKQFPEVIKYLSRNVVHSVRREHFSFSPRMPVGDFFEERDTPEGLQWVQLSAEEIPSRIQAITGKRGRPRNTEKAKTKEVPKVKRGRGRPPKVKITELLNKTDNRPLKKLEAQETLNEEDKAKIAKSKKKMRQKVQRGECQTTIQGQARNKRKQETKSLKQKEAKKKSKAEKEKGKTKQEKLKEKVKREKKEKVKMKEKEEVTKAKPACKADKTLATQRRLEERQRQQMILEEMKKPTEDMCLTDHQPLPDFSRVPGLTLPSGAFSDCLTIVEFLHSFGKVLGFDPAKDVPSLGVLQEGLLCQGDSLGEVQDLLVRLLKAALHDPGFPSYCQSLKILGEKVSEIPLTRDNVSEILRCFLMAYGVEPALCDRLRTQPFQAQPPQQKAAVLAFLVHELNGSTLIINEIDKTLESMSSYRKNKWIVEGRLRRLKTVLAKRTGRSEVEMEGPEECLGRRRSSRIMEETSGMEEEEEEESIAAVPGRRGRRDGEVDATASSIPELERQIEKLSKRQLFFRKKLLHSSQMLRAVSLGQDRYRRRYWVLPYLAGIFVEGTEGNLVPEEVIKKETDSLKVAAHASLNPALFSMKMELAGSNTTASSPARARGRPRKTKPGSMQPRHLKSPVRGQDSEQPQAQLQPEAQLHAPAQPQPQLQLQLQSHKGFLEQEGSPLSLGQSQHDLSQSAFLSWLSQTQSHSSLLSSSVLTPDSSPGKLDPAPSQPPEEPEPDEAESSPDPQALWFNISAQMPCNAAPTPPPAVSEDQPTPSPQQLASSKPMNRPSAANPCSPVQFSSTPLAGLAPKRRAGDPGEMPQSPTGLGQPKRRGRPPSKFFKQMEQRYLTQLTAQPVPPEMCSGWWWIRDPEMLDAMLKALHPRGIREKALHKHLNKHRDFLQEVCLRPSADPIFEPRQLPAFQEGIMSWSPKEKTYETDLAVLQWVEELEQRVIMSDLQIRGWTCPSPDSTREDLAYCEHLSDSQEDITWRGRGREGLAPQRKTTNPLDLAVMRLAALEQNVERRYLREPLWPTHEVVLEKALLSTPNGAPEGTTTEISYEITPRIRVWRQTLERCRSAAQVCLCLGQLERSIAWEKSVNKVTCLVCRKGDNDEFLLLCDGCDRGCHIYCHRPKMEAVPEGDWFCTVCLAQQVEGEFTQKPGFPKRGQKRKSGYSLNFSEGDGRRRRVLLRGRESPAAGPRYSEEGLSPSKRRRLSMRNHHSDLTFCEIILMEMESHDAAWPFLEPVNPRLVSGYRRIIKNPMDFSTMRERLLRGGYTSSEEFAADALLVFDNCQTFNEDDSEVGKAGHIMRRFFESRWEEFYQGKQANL

half-life [1]: 2.4 h
Kd [3]: > 4000 nM
AUC(0-t) [4]: 29500 ng·h/mL
Kd [5]: 0.73 nM
Kd [6]: > 4000 nM
Kd [7]: 15 nM
Kd [8]: > 4000 nM
SMILES: COc1cc2c(cc1-c1c(C)noc1C)[nH]c1nc(C)nc(-c3ccnc4ccccc34)c12
TGI [2]: Active
